In ChEMBL document CHEMBL1649165, “Activity profile in vitro of micafungin against Spanish clinical isolates of common and emerging species of yeasts and molds” (2009):
In brackets after ≈: the same amount, converted by molar mass. *1 amine or outer side, *2 acyl side, *3 side chain or, on linkers, in order; H or OH if unused. Where a SMILES comes first, the peptide text is derived from it. Bridges are numbered along the chain shown (N, C = ends). [ ]: non-standard residue; d: D form. The star is where a group is joined. pTerphenylCO(4''-OnC5H11) = CCCCCOc1ccc(-c2ccc(-c3ccc(C(=O)*)cc3)cc2)cc1; Orn(4R-OH,5R-OH) = O=C([C@H](C[C@@H](O)[C@@H](O)N[*:3])N[*:1])[*:2]; hTyr(3S-OH,4S-OH) = N[C@H](C(=O)O)[C@H](O)[C@@H](O)c1ccc(O)cc1; Pro(3S-OH,4S-Me) = C[C@H]1CN[C@H](C(=O)O)[C@H]1O; Hyp = O=C(O)[C@@H]1C[C@@H](O)CN1

What was measured:
Format in all cases: functional
[1] = system: Candida tropicalis; test: Antimicrobial activity against Candida tropicalis by broth microdilution method
Method in brief: (§1)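 Clinical isolates from human patients, tested by broth microdilution using the AFST-EUCAST reference procedure for fermentative yeasts. The MIC was read per that reference method.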

[2] = system: Nakaseomyces glabratus; test: Antimicrobial activity against Candida glabrata by broth microdilution method; method in brief: as §1
[3] = system: Pichia kudriavzevii; test: Antimicrobial activity against Candida krusei by broth microdilution method; method in brief: as §1
[4] = system: Clavispora lusitaniae; test: Antimicrobial activity against Candida lusitaniae by broth microdilution method; method in brief: as §1
[5] = system: Diutina rugosa; test: Antimicrobial activity against Candida rugosa by broth microdilution method; method in brief: as §1
[6] = system: Debaryomyces hansenii; test: Antimicrobial activity against Candida famata by broth microdilution method; method in brief: as §1
[7] = system: [Candida] inconspicua; test: Antimicrobial activity against Candida inconspicua by broth microdilution method; conditions: Pichia inconspicua; method in brief: as §1
[8] = system: [Candida] zeylanoides; test: Antimicrobial activity against Candida zeylanoides by broth microdilution method; conditions: Dujonia zeylanoides; method in brief: as §1
[9] = system: Magnusiomyces capitatus; test: Antimicrobial activity against Dipodascus capitatus by broth microdilution method
[10] = system: Yarrowia lipolytica; test: Antimicrobial activity against Yarrowia lipolytica by broth microdilution method
[11] = system: Geotrichum candidum; test: Antimicrobial activity against Galactomyces geotrichum by broth microdilution method
[12] = system: Cryptococcus deneoformans; test: Antimicrobial activity against Cryptococcus neoformans var. neoformans by broth microdilution method
Method in brief: (§2)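 Clinical isolates of nonfermentative yeasts, tested by broth microdilution following EUCAST recommendations. The only change from that method was a minor modification to improve growth.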

[13] = system: Trichosporon inkin; test: Antimicrobial activity against Trichosporon inkin by broth microdilution method
Method in brief: (§3)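 Nonfermentative yeast clinical isolates (Rhodotorula, Trichosporon) tested by broth microdilution. The EUCAST yeast recommendations were followed strictly, with one minor modification to improve growth. MIC was read as the endpoint.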

[14] = system: Trichosporon ovoides; test: Antimicrobial activity against Trichosporon ovoides by broth microdilution method; method in brief: as §3
[15] = system: Naganishia albida; test: Antimicrobial activity against Cryptococcus albidus by broth microdilution method; method in brief: as §2
[16] = system: Ustilago; test: Antimicrobial activity against Ustilago spp by broth microdilution method
[17] = system: Papiliotrema laurentii; test: Antimicrobial activity against Cryptococcus laurentii by broth microdilution method; method in brief: as §2
[18] = system: Trichosporon; test: Antimicrobial activity against Trichosporon spp. by broth microdilution method; method in brief: as §3
[19] = system: Aspergillus flavus; test: Antimicrobial activity against Aspergillus flavus by broth microdilution method
Method in brief: (§4)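 Clinical mould isolates, tested by broth microdilution using the AFST-EUCAST reference method for filamentous fungi. For echinocandins, the endpoint was the minimum effective concentration: the lowest drug concentration giving aberrant hyphal growth, read with an inverted microscope.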

[20] = system: Aspergillus niger; test: Antimicrobial activity against Aspergillus niger by broth microdilution method; method in brief: as §4
[21] = system: Aspergillus nidulans; test: Antimicrobial activity against Aspergillus nidulans by broth microdilution method; method in brief: as §4
[22] = system: Aspergillus sydowii; test: Antimicrobial activity against Aspergillus sydowii by broth microdilution method; method in brief: as §4
[23] = system: Aspergillus versicolor; test: Antimicrobial activity against Aspergillus versicolor by broth microdilution method; method in brief: as §4
[24] = system: Aspergillus ochraceus; test: Antimicrobial activity against Aspergillus ochraceus by broth microdilution method; method in brief: as §4
[25] = system: Aspergillus glaucus; test: Antimicrobial activity against Aspergillus glaucus by broth microdilution method; method in brief: as §4
[26] = system: Aspergillus; test: Antimicrobial activity against Aspergillus spp. by broth microdilution method; method in brief: as §4
[27] = system: Penicillium; test: Antimicrobial activity against Penicillium spp. by broth microdilution method
Method in brief: (§5)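 Filamentous fungus clinical isolates tested by the AFST-EUCAST reference broth microdilution method for moulds. For echinocandins, the endpoint was the minimum effective concentration: the lowest drug concentration giving aberrant hyphal growth, read with an inverted microscope.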

[28] = system: Fusarium solani; test: Antimicrobial activity against Fusarium solani by broth microdilution method; method in brief: as §5
[29] = system: Acremonium sp.; test: Antimicrobial activity against Acremonium sp.by broth microdilution method; method in brief: as §4
[30] = system: Trichoderma; test: Antimicrobial activity against Trichoderma spp. by broth microdilution method; method in brief: as §5
[31] = system: Phialemonium curvatum; test: Antimicrobial activity against Phialemonium curvatum by broth microdilution method; conditions: Thyridium curvatum; method in brief: as §5
[32] = system: Fusarium equiseti; test: Antimicrobial activity against Fusarium equiseti by broth microdilution method; method in brief: as §4
[33] = system: Coprinellus domesticus; test: Antimicrobial activity against Hormographiella verticillata by broth microdilution method; method in brief: as §5
[34] = system: Aureobasidium pullulans; test: Antimicrobial activity against Aureobasidium pullulans by broth microdilution method
[35] = system: Hortaea werneckii; test: Antimicrobial activity against Hortaea werneckii by broth microdilution method
[36] = system: Lichtheimia corymbifera; test: Antimicrobial activity against Mycocladus corymbiferus by broth microdilution method; method in brief: as §5
[37] = system: Rhizopus arrhizus; test: Antimicrobial activity against Rhizopus oryzae by broth microdilution method; method in brief: as §5
[38] = system: Mucor; test: Antimicrobial activity against Mucor spp.by broth microdilution method; method in brief: as §5
[39] = system: Saksenaea vasiformis; test: Antimicrobial activity against Saksenaea vasiformis by broth microdilution method; method in brief: as §5
[40] = system: Exophiala jeanselmei; test: Antimicrobial activity against Exophiala jeanselmei by broth microdilution method

SMILES: CCCCCOc1ccc(-c2ccc(-c3ccc(C(=O)N[C@H]4C[C@@H](O)[C@@H](O)NC(=O)[C@@H]5[C@@H](O)[C@@H](C)CN5C(=O)[C@H]([C@@H](C)O)NC(=O)[C@H]([C@H](O)[C@@H](O)c5ccc(O)cc5)NC(=O)[C@@H]5C[C@@H](O)CN5C(=O)[C@H]([C@@H](C)O)NC4=O)cc3)cc2)cc1 [ANIDULAFUNGIN] ({pTerphenylCO(4''-OnC5H11)}-[Orn(4R-OH,5R-OH)]T[Hyp][hTyr(3S-OH,4S-OH)]T[Pro(3S-OH,4S-Me)]; lactam 1-C)
- MIC50 [1]: 0.03 µg/mL (≈ 0.0263 µM)
- MIC90 [1]: 0.03 µg/mL (≈ 0.0263 µM)
- MIC50 [2]: 0.03 µg/mL (≈ 0.0263 µM)
- MIC90 [2]: 0.03 µg/mL (≈ 0.0263 µM)
- MIC50 [3]: 0.03 µg/mL (≈ 0.0263 µM)
- MIC90 [3]: 0.06 µg/mL (≈ 0.0526 µM)
- MIC50 [4]: 0.03 µg/mL (≈ 0.0263 µM)
- MIC90 [4]: 0.12 µg/mL (≈ 0.105 µM)
- MIC50 [5]: 0.06 µg/mL (≈ 0.0526 µM)
- MIC90 [5]: 0.25 µg/mL (≈ 0.219 µM)
- MIC50 [6]: 0.06 µg/mL (≈ 0.0526 µM)
- MIC90 [6]: 0.25 µg/mL (≈ 0.219 µM)
- MIC50 [7]: 0.06 µg/mL (≈ 0.0526 µM)
- MIC90 [7]: 0.25 µg/mL (≈ 0.219 µM)
- MIC50 [8]: 0.06 µg/mL (≈ 0.0526 µM)
- MIC90 [8]: 0.25 µg/mL (≈ 0.219 µM)
- MIC50 [9]: 2 µg/mL (≈ 1.75 µM)
- MIC90 [9]: 4 µg/mL (≈ 3.51 µM)
- MIC50 [10]: 0.06 µg/mL (≈ 0.0526 µM)
- MIC90 [10]: 0.12 µg/mL (≈ 0.105 µM)
- MIC50 [11]: > 16 µg/mL
- MIC90 [11]: > 16 µg/mL
- MIC50 [12]: > 16 µg/mL
- MIC90 [12]: > 16 µg/mL
- MIC50 [13]: > 16 µg/mL
- MIC90 [13]: > 16 µg/mL
- MIC50 [14]: > 16 µg/mL
- MIC90 [14]: > 16 µg/mL
- MIC50 [15]: > 16 µg/mL
- MIC90 [15]: > 16 µg/mL
- MIC50 [16]: > 16 µg/mL
- MIC90 [16]: > 16 µg/mL
- MIC50 [17]: > 16 µg/mL
- MIC90 [17]: > 16 µg/mL
- MIC50 [18]: > 16 µg/mL
- MIC90 [18]: > 16 µg/mL
- MIC50 [19]: > 16 µg/mL
- MIC90 [19]: > 16 µg/mL
- MIC50 [20]: 0.03 µg/mL (≈ 0.0263 µM)
- MIC90 [20]: 0.03 µg/mL (≈ 0.0263 µM)
- MIC50 [21]: 0.03 µg/mL (≈ 0.0263 µM)
- MIC90 [21]: 0.25 µg/mL (≈ 0.219 µM)
- MIC50 [22]: 0.03 µg/mL (≈ 0.0263 µM)
- MIC90 [22]: 0.03 µg/mL (≈ 0.0263 µM)
- MIC50 [23]: 0.03 µg/mL (≈ 0.0263 µM)
- MIC90 [23]: 0.03 µg/mL (≈ 0.0263 µM)
- MIC50 [24]: 0.06 µg/mL (≈ 0.0526 µM)
- MIC90 [24]: 0.25 µg/mL (≈ 0.219 µM)
- MIC50 [25]: 0.06 µg/mL (≈ 0.0526 µM)
- MIC90 [25]: 0.25 µg/mL (≈ 0.219 µM)
- MIC50 [26]: 0.06 µg/mL (≈ 0.0526 µM)
- MIC90 [26]: 0.25 µg/mL (≈ 0.219 µM)
- MIC50 [27]: 0.03 µg/mL (≈ 0.0263 µM)
- MIC90 [27]: 0.03 µg/mL (≈ 0.0263 µM)
- MIC50 [28]: > 16 µg/mL
- MIC90 [28]: > 16 µg/mL
- MIC50 [29]: 0.03 µg/mL (≈ 0.0263 µM)
- MIC90 [29]: 0.03 µg/mL (≈ 0.0263 µM)
- MIC50 [30]: > 16 µg/mL
- MIC90 [30]: > 16 µg/mL
- MIC50 [31]: > 16 µg/mL
- MIC90 [31]: > 16 µg/mL
- MIC50 [32]: > 16 µg/mL
- MIC90 [32]: > 16 µg/mL
- MIC50 [33]: > 16 µg/mL
- MIC90 [33]: > 16 µg/mL
- MIC50 [34]: 0.03 µg/mL (≈ 0.0263 µM)
- MIC90 [34]: 0.06 µg/mL (≈ 0.0526 µM)
- MIC50 [35]: 0.03 µg/mL (≈ 0.0263 µM)
- MIC90 [35]: 0.06 µg/mL (≈ 0.0526 µM)
- MIC50 [36]: > 16 µg/mL
- MIC90 [36]: > 16 µg/mL
- MIC50 [37]: > 16 µg/mL
- MIC90 [37]: > 16 µg/mL
- MIC50 [38]: > 16 µg/mL
- MIC90 [38]: > 16 µg/mL
- MIC50 [39]: > 16 µg/mL
- MIC90 [39]: > 16 µg/mL
- MIC50 [40]: 0.03 µg/mL (≈ 0.0263 µM)
- MIC90 [40]: 0.06 µg/mL (≈ 0.0526 µM)
